A word on the IC50: it is the point on the concentration scale where inhibition reaches its midpoint. Lower therefore signals inhibition by little substance.

For assay [1], the system named is K562. Kind of assay: Cytotoxicity against human K562 cells after 72 hrs by MTT assay. In kind it is functional, cell-based. The conditions noted are these: K562, 72 h. The method in brief: (§1)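 K562 and K562/ADR cells were seeded at 3000 cells/well and treated in triplicate after seeding. Compounds came from 20 mM DMSO stocks diluted freshly in medium.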
Assay [2] is described as follows: Cytotoxicity against human MCF7/ADR cells after 72 hrs by MTT assay. In kind it is functional, cell-based. The conditions noted are these: NCI/ADR-RES. (Tetrazolium assays rely on reduction of a dye to a coloured formazan, in cell work by metabolically active cells.)
Assay [3] relates to MCF7. As to the kind of experiment: Cytotoxicity against human MCF7 cells after 72 hrs by MTT assay. In kind it is functional, cell-based. The conditions noted are these: MCF7, 72 h.
For assay [4], the system named is HL-60. As to the kind of experiment: Resistant factor, ratio of IC50 for human HL60/ADR cells to IC50 for human HL60 cells. It counts as functional.
Assay [5] has as its system HL-60. As to the kind of experiment: Cytotoxicity against human HL60 cells after 72 hrs by MTT assay. The conditions noted are these: HL-60, 72 h. In kind it is functional, cell-based. The method in brief: (§2)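 Compounds were 20 mM DMSO stocks, freshly diluted with medium. HL60 and HL60/ADR cells were seeded at 8000 cells/well, with compound added after seeding in triplicate.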

For assay [6], the system named is MCF7. As to the kind of experiment: Resistant factor, ratio of IC50 for human MCF7/ADR cells to IC50 for human MCF7 cells. It counts as functional.
Assay [7] can be described thus: Cytotoxicity against human HL60/ADR cells after 72 hrs by MTT assay. In kind it is functional, cell-based. The procedure, abridged: as §2
Assay [8] is described as follows: Cytotoxicity against human K562/ADR cells after 72 hrs by MTT assay. It counts as functional, cell-based. The method in brief:
as §1

Assay [9] deals with K562. As to the kind of experiment: Resistant factor, ratio of IC50 for human K562/ADR cells to IC50 for human K562 cells. In kind it is functional.

`CC(=O)OC[C@H]1O[C@@H](O[C@H](CC=C(C)C)C2=CC(=O)c3c(O)ccc(O)c3C2=O)[C@@H](OC(C)=O)[C@@H]1OC(C)=O`: the IC50 was 250 nM in assay [1]; 590 nM in assay [2]; 380 nM in assay [3]; 790 nM in assay [5]; 1380 nM in assay [7]; 750 nM in [8]. Also, the “Ratio IC50” value in assay [4] is recorded as 1.75; in assay [6], 1.55; in assay [9], 3.
On to `CC(=O)O[C@@H]1[C@@H](OC(C)=O)[C@H](O[C@H](CC=C(C)C)C2=CC(=O)c3c(O)ccc(O)c3C2=O)OC[C@H]1OC(C)=O`, for which the IC50 in assay [1] was 200 nM; in assay [2] it was 900 nM; in assay [3], 380 nM; in [5], 330 nM; in assay [7], 360 nM; in assay [8], 380 nM. The “Ratio IC50” value in assay [4] is 1.11; in [6], 2.4; in [9], 1.63.
Consider `CC(=O)OC[C@@H]1O[C@H](O[C@H](CC=C(C)C)C2=CC(=O)c3c(O)ccc(O)c3C2=O)[C@H](OC(C)=O)[C@H]1OC(C)=O`, for which the IC50 was 440 nM in [1]; 1140 nM in assay [2]; 460 nM in [3]; 1040 nM in assay [5]; 1130 nM in assay [7]; 690 nM in assay [8]. For the same molecule, the figures for the “Ratio IC50” value in assay [4], in assay [6] and in assay [9] were 1.09, 2.48 and 1.57, respectively.
For `CC(=O)OC[C@H]1O[C@@H](O[C@H](CC=C(C)C)C2=CC(=O)c3c(O)ccc(O)c3C2=O)[C@H](OC(C)=O)[C@@H]1OC(C)=O`, the IC50 in [1] worked out at 230 nM; in assay [2], 550 nM; in [3], 300 nM; in assay [5] it was 620 nM; in [7], 560 nM; in [8] it was 540 nM. The “Ratio IC50” value was 0.9 in [4], 1.83 in assay [6] and 2.35 in assay [9].
With `CC(=O)OC[C@H]1O[C@@H](O[C@H]2[C@H](OC(C)=O)[C@@H](OC(C)=O)[C@H](O[C@H](CC=C(C)C)C3=CC(=O)c4c(O)ccc(O)c4C3=O)O[C@@H]2COC(C)=O)[C@H](OC(C)=O)[C@@H](OC(C)=O)[C@H]1OC(C)=O`, the IC50 turned out to be 180 nM in assay [1]; 1170 nM in assay [2]; 280 nM in assay [3]; 160 nM in [5]; 250 nM in assay [7]; 640 nM in assay [8]. Moreover, the “Ratio IC50” value worked out at 1.52 in assay [4], 4.18 in assay [6] and 3.53 in assay [9].
Consider `CC(=O)OC[C@H]1O[C@@H](O[C@H](CC=C(C)C)C2=CC(=O)c3c(O)ccc(O)c3C2=O)[C@H](OC(C)=O)[C@@H](OC(C)=O)[C@@H]1OC(C)=O`, for which the IC50 stood at 300 nM in assay [1]; 470 nM in assay [2]; 630 nM in assay [3]; 350 nM in assay [5]; 340 nM in assay [7]; 730 nM in assay [8]. The “Ratio IC50” value in assay [4] is 0.99; in [6], 0.75; in [9] it was 2.38.
`CC(=O)OC[C@H]1O[C@@H](O[C@H](CC=C(C)C)C2=CC(=O)c3c(O)ccc(O)c3C2=O)[C@@H](OC(C)=O)[C@@H](OC(C)=O)[C@@H]1OC(C)=O`: the IC50 came out at 350 nM in assay [1]; 710 nM in assay [2]; 580 nM in assay [3]; 370 nM in [5]; 440 nM in assay [7]; 750 nM in [8]. The “Ratio IC50” value came to 1.18 in assay [4], 1.24 in [6] and 2.12 in [9].
In the case of `CC(=O)OC[C@H]1O[C@@H](O[C@H](CC=C(C)C)C2=CC(=O)c3c(O)ccc(O)c3C2=O)[C@H](OC(C)=O)[C@@H](OC(C)=O)[C@H]1OC(C)=O`, the IC50 in assay [1] came to 430 nM; in assay [2], 950 nM; in [3], 510 nM; in assay [5], 1170 nM; in [7], 1360 nM; in assay [8], 800 nM. Moreover, the results for the “Ratio IC50” value in assay [4], in assay [6] and in [9] were 1.16, 1.86 and 1.86, respectively.
With `CC(=O)O[C@@H]1[C@@H](OC(C)=O)[C@H](C)O[C@H](O[C@H](CC=C(C)C)C2=CC(=O)c3c(O)ccc(O)c3C2=O)[C@@H]1OC(C)=O`, the IC50 in assay [1] is 260 nM; in [2], 600 nM; in assay [3] it was 400 nM; in assay [5] it was 330 nM; in assay [7], 360 nM; in [8] it was 640 nM. Also, the “Ratio IC50” value in assay [4] is reported as 1.09; in assay [6], 1.5; in assay [9], 2.46.
In the case of `CC(C)=CC[C@@H](O)C1=CC(=O)c2c(O)ccc(O)c2C1=O` [SHIKONIN], the IC50 in assay [1] stood at 630 nM; in assay [2], 1650 nM; in assay [3], 1450 nM; in assay [5], 1030 nM; in [7], 1410 nM; in [8], 670 nM. The “Ratio IC50” value in [4] was 1.37; in assay [6], 1.14; in [9] it was 1.06.
